Measured values from ChEMBL document CHEMBL1126658, “Thyroid hormone uptake by hepatocytes: structure-activity relationships of phenylanthranilic acids with inhibitory activity” (J Med Chem, 1993).

These compounds were tested on H4 (assay: Compound is evaluated for the inhibition of [125I]T3 uptake by H4 rat hepatoma cells at 0.1 mM).
Type: functional
How it was run: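 H4 rat hepatoma cells grown in DMEM/10% FCS at 37 °C, plated to confluence (2 × 10^6 cells/well), then held overnight in serum-free DMEM. Fresh medium with 10^-11 M [125I]T3 plus test substance (final 0.1 mM from DMSO/ethanol stock; solvent-matched controls), 2 min at 37 °C. Five PBS pH 7.4 washes, 0.1 M NaOH lysis, cell-associated radioactivity counted. Nondisplaceable uptake taken with 10^-5 M unlabeled T3. Percent inhibition vs control, ≥5 replicates.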

First: O=C(O)c1ccccc1Nc1ccc(Cl)c(Cl)c1
Second: O=C(O)c1ccccc1Nc1cc(Cl)ccc1Cl
The inhibition at 100 µM of the first is higher: 55.6% for the first, 43.2% for the second.

Compared with `O=C(O)c1ccccc1Nc1cccc(Cl)c1`, `Cc1cccc(Nc2ccccc2C(=O)O)c1` is lower in inhibition at 100 µM: 51.4% for the first, 30% for the second.

Compared with `O=C(O)c1ccccc1Nc1cc(Cl)cc(Cl)c1`, `O=C(O)c1ccccc1Nc1cc(Br)cc(Br)c1` is lower in inhibition at 100 µM: 60.6% for the first, 39.1% for the second.

First: N#Cc1cccc(Nc2ccccc2C(=O)O)c1
Second: O=C(O)c1ccccc1Nc1cccc(O)c1
The inhibition at 100 µM of the first is higher: 11.6% for the first, 6.6% for the second.

Compared with `O=C(O)c1ccccc1Nc1c(Cl)cccc1Cl`, `O=C(O)c1ccccc1Nc1cccc(Cl)c1Cl` [CLOFENAMIC ACID] is higher in inhibition at 100 µM: 54.6% for the first, 56.6% for the second.

Compared with `O=C(O)c1ccccc1Nc1ccc(Cl)c(C(F)(F)F)c1`, `COc1ccc(Nc2ccccc2C(=O)O)cc1C(F)(F)F` is higher in inhibition at 100 µM: 51% for the first, 54% for the second.

Going from `O=C(O)c1ccccc1Nc1cc(C(F)(F)F)cc(C(F)(F)F)c1` to `O=C(O)c1ccccc1Nc1cccc(C(F)(F)F)c1` [FLUFENAMIC ACID], the inhibition at 100 µM rises from 39.5% to 64.4%.

First: Cc1cccc(Nc2ccccc2)c1C
Second: Cc1cccc(Nc2ccccc2C(=O)O)c1C [MEFENAMIC ACID]
The inhibition at 100 µM of the first is lower: 35.4% for the first, 60.9% for the second.

Compared with `O=C(O)c1ccccc1Nc1cccc(OC(F)(F)C(F)F)c1`, `O=C(O)c1ccccc1Nc1cccc(Br)c1` is lower in inhibition at 100 µM: 57% for the first, 48.1% for the second.

Going from `O=C(O)c1ccccc1Nc1ccccc1Cl` to `O=C(O)c1ccccc1Nc1ccccc1` [FENAMIC ACID], the inhibition at 100 µM falls from 44.6% to 28%.

Going from `O=C(O)c1ccccc1Nc1cccc(I)c1` to `Cc1cccc(C)c1Nc1ccccc1C(=O)O`, the inhibition at 100 µM rises from 40% to 48%.

Going from `O=C(O)Cc1ccccc1Nc1c(Cl)cccc1Cl` [DICLOFENAC] to `Cc1ccc(Cl)c(Nc2ccccc2C(=O)O)c1Cl` [MECLOFENAMIC ACID], the inhibition at 100 µM rises from 38% to 74.2%.
